≈ marks a conversion by molar mass, not a printed value. Calls of active or inactive are those of the source. No cut-off for these calls is given here.
Key:
[1] = Binding affinity to the thyroid hormone receptor was determined in vitro in isolated nuclei of rat liver relative to 3,5,3' triiodothyronine; assay type: tissue-based
[2] = test system: Rattus norvegicus; test: In vivo binding affinity for 3,5,3' triiodothyronine receptor of liver nuclei 1 hour after intravenous administration; assay type: organism-based
[3] = test system: Rattus norvegicus; test: Potency for induction of GPDH (mitochondrial cytochrome C3-phosphoglycerate oxidoreductase) was measured 48 hours after single intramuscular injection relative to T3 in heart; assay type: functional
[4] = test system: Rattus norvegicus; test: In vivo binding affinity for 3,5,3'' triiodothyronine receptor of heart nuclei 1 hr after intravenous administration; assay type: organism-based
[5] = test system: Rattus norvegicus; test: Percent increase in oxygen consumption after seven daily doses of test compound given intramuscularly, with concentration of compound at 3.3 mg/kg; assay type: functional; conditions: route intramuscular
Outline: (§1)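 Euthyroid rats given seven daily doses, intramuscular or oral, by line; whole-body oxygen consumption measured as percent increase in metabolic rate.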

[6] = test system: Rattus norvegicus; test: Percent increase in oxygen consumption after seven daily doses of test compound given perorally, with concentration of compound at 0.1 mg/kg; assay type: functional; conditions: dose 10 mg/kg; route oral; in the assay text read “10 mg/kg” for “0.1 mg/kg”; outline: as §1
[7] = test system: Rattus norvegicus; test: Potency for induction of GPDH (mitochondrial cytochrome C3-phosphoglycerate oxidoreductase) was measured 48 hours after single intramuscular injection relative to T3 in liver; assay type: functional
[8] = species on record: Rattus norvegicus; test: Selectivity ratio of ID50 in liver and heart
Outline: (§2)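 Liver/heart selectivity in rats, calculated as (relative ID50)liver divided by (relative ID50)heart, from in vivo nuclear binding 1 h after intravenous dosing.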

[9] = test system: Thyroid hormone receptor (Rattus norvegicus); test: Binding affinity to thyroid hormone receptor, relative to 3,5,3' triiodothyronine receptor, in isolated nuclei of heart
[10] = test system: Rattus norvegicus; test: Potency for induction of GPDH (mitochondrial cytochrome C3-phosphoglycerate oxidoreductase) was measured 48 hr after single im injection relative to T3 in liver; I=inactive after 2 daily doses of 50 mg/kg; assay type: functional, organism-based; design: dose 50 mg/kg
[11] = test system: Rattus norvegicus; test: Potency for induction of GPDH (mitochondrial cytochrome C3-phosphoglycerate oxidoreductase) was measured 48 hr after single im injection relative to T3 in heart; I=inactive after 2 daily doses of 50 mg/kg; assay type: functional, organism-based; design: dose 50 mg/kg
[12] = test system: Rattus norvegicus; test: Potency for induction of GPDH (mitochondrial cytochrome C 3-phosphoglycerate oxidoreductase) was measured 48 hr after single im injection relative to T3 in liver; LM=low maximal response after 2 daily doses of 50 mg/kg; assay type: functional, organism-based; design: dose 50 mg/kg; conditions: filed as partial agonist
[13] = Selectivity, ratio between relative ID50 in liver and heart; outline: as §2
[14] = target: T1, Thyroid hormone receptor beta (Rattus norvegicus) (UniProt P18113); test: Binding affinity to the receptor was determined in nuclei of liver In vivo 1 hour after intravenous administration relative to T3; assay type: organism-based
T1 sequence (whole entry): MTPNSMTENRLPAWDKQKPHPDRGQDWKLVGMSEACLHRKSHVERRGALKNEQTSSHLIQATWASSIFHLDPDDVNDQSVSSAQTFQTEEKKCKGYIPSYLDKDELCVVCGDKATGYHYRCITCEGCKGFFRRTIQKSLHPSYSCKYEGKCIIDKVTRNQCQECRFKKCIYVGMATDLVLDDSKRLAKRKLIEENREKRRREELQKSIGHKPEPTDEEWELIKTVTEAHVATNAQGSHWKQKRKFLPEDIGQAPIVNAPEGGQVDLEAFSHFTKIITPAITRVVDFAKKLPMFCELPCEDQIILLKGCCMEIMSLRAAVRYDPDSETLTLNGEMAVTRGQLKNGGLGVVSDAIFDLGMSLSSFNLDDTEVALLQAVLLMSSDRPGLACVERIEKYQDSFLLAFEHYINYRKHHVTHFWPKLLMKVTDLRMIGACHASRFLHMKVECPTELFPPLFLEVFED

[15] = target: T1, Thyroid hormone receptor beta (Rattus norvegicus); test: Binding affinity to the receptor was determined in nuclei of heart in vivo 1 hour after intravenous administration relative to 3,5,3' triiodothyronine receptor
[16] = test system: Rattus norvegicus; test: Potency for induction of GPDH (mitochondrial cytochrome C 3-phosphoglycerate oxidoreductase) was measured 48 hr after single im injection relative to T3 in heart; LM=low maximal response after 2 daily doses of 50 mg/kg; assay type: functional, organism-based; design: dose 50 mg/kg; conditions: filed as partial agonist
[17] = target: T1, Thyroid hormone receptor beta (Rattus norvegicus); test: Binding affinity to the receptor was determined in vitro in isolated nuclei of rat liver relative to T3; assay type: tissue-based
[18] = target: T1, Thyroid hormone receptor beta (Rattus norvegicus); test: Binding affinity to the receptor was determined in vivo in rat liver nuclei 1 h after intravenous administration relative to 3,5,3' triiodothyronine receptor
[19] = target: T1, Thyroid hormone receptor beta (Rattus norvegicus); test: In vitro binding affinity to the receptor was determined in isolated nuclei of heart relative to T3
[20] = test system: Rattus norvegicus; test: Potency for induction of GPDH (mitochondrial cytochrome C3-phosphoglycerate oxidoreductase) was measured 48 hours after single intramuscular injection relative to T3 in liver; LM is low maximal response after 2 daily doses of 50 mg/kg; assay type: functional
[21] = test system: Rattus norvegicus; test: Percent increase in oxygen consumption after seven daily doses of test compound given perorally, with concentration of compound at 5 mg/kg; assay type: functional; conditions: route oral; outline: as §1
[22] = Partition coefficient at 25 degree Celsius in octanol/aqueous buffer at pH 6.02; assay type: physicochemical
[23] = Aqueous solubility at 37 degree Celsius at pH 7.38; assay type: physicochemical
Outline: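 Solubility in aqueous medium at 37 °C, pH 7.38; given in units of ×10^5 mol/L.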

| SMILES | Relative IC50 [1] | Relative ID50 [2] | Relative ID50 [4] | Ratio [8] | Relative IC50 [9] | Relative ED50 [11] | Relative ED50 [12] | Ratio [13] | also measured |
| --- | --- | --- | --- | --- | --- | --- | --- | --- | --- |
| N[C@@H](Cc1cc(I)c(Oc2ccc(O)c(Cc3ccc(O)nn3)c2)c(I)c1)C(=O)O | 2 | 38 | 0.4 | 95 | 4 | – | – | – | Relative ED50 [3]: <0.1; Increase [5]: 19%; Increase [6]: 20%; Relative ED50 [7]: 2.4 |
| Nc1ccc(Cc2cc(Oc3c(I)cc(C[C@H](N)C(=O)O)cc3I)ccc2O)cc1 | 0.63 | 0.21 | 0.023 | 9.13 | 1.1 | inactive | – | – | Relative ED50 [10]: inactive |
| N[C@@H](Cc1cc(I)c(Oc2ccc(O)c(Cc3ccc(O)c(Cl)c3)c2)c(I)c1)C(=O)O | 5.9 | 0.07 | 0.07 | 1 | 15 | inactive | Partial agonist | – | – |
| N[C@@H](Cc1cc(I)c(Oc2ccc(O)c(Cc3ccc([N+](=O)[O-])cc3)c2)c(I)c1)C(=O)O | 20 | 9.8 | 0.71 | 13.8 | 64 | – | Partial agonist | – | Relative ED50 [3]: 0.9 |
| N[C@@H](Cc1cc(I)c(Oc2ccc(O)c(Cc3ccccc3)c2)c(I)c1)C(=O)O | 15 | – | – | – | – | – | – | 17 | Relative ED50 [3]: 0.5; Relative ID50 [14]: 5.1; Relative ED50 [7]: 2.2; Relative ID50 [15]: 0.3 |
| CC(C)c1cc(Cc2cc(Oc3c(I)cc(C[C@H](N)C(=O)O)cc3I)ccc2O)ccc1O | 0.67 | 0.11 | 0.11 | 1 | 4.4 | – | Partial agonist | – | Relative ED50 [16]: Partial agonist |
| N[C@@H](Cc1cc(I)c(Oc2ccc(O)c(Cc3ccnc(O)c3)c2)c(I)c1)C(=O)O | – | – | – | – | – | inactive | Partial agonist | 20 | Relative IC50 [17]: 0.042; Relative ID50 [18]: 0.07 |
| Cc1cc(O)c(Cc2ccc(O)nc2)cc1Oc1c(I)cc(C[C@H](N)C(=O)O)cc1I | 0.028 | – | – | – | – | – | – | – | – |
| N#Cc1ccc(Cc2cc(Oc3c(I)cc(C[C@H](N)C(=O)O)cc3I)ccc2O)cc1 | 13 | – | – | – | – | inactive | Partial agonist | 27.7 | Relative ID50 [14]: 6.1; Relative ID50 [15]: 0.22 |
| Cc1cc(Cc2cc(Oc3c(I)cc(C[C@H](N)C(=O)O)cc3I)ccc2O)ccc1O | 7.4 | 0.35 | 0.1 | 3.5 | 9.7 | inactive | Partial agonist | – | – |
| N[C@@H](Cc1cc(I)c(Oc2ccc(O)c(Cc3cnc(O)nc3)c2)c(I)c1)C(=O)O | – | – | – | – | – | inactive | – | 45.2 | Relative IC50 [17]: 0.15; Relative ED50 [10]: inactive; Relative IC50 [19]: 0.58; Relative ID50 [18]: 0.28 |
| N[C@@H](Cc1cc(I)c(Oc2ccc(O)c(Cn3ccc(=O)cc3)c2)c(I)c1)C(=O)O | 0.25 | 2.7 | 0.013 | 208 | 0.4 | inactive | – | – | Relative ED50 [7]: 1.4 |
| N[C@@H](Cc1cc(I)c(Oc2ccc(O)c(Cc3ccc(O)cc3)c2)c(I)c1)C(=O)O | 17 | – | – | – | – | – | – | 27.1 | Relative ED50 [3]: <0.1; Relative ED50 [20]: 2.2; Relative ID50 [14]: 19 |
| N[C@@H](Cc1cc(I)c(Oc2ccc(O)c(Cc3ccc(O)c(F)c3)c2)c(I)c1)C(=O)O | 31 | 0.6 | 0.37 | 1.62 | 31 | inactive | Partial agonist | – | – |
| Cn1cc(Cc2cc(Oc3c(I)cc(C[C@H](N)C(=O)O)cc3I)ccc2O)ccc1=O | 0.76 | – | – | – | – | inactive | Partial agonist | 74.1 | – |
| N[C@@H](Cc1cc(I)c(Oc2ccc(O)c(Cc3ccccn3)c2)c(I)c1)C(=O)O | 0.96 | 2.4 | 0.54 | 4.44 | 3.5 | – | – | – | Relative ED50 [16]: Partial agonist |
| N[C@@H](Cc1cc(Cl)c(Oc2ccc(O)c(Cc3ccc(O)nc3)c2)c(Cl)c1)C(=O)O | 0.49 | 13 | 0.5 | – | 0.53 | – | – | – | Increase [21]: 31%; Relative ED50 [16]: Partial agonist; logD [22]: 0.6; solubility [23]: 100 µM (≈ 44.9 µg/mL); Increase [5]: 26%; Relative ED50 [7]: 1.2 |
| N[C@@H](Cc1cc(I)c(Oc2ccc(O)c(Cc3ccc(O)cn3)c2)c(I)c1)C(=O)O | 20 | 31 | 2.5 | 12.4 | 15 | – | – | – | Relative ED50 [16]: Partial agonist; Relative ED50 [7]: 1.7 |
| N[C@@H](Cc1cc(I)c(Oc2ccc(O)c(Cc3ccncc3)c2)c(I)c1)C(=O)O | 8.5 | 7 | 1.6 | 4.38 | 15 | – | Partial agonist | – | Relative ED50 [16]: Partial agonist |
